Screens as filed in PubChem.
The list is not random: actives were taken first. Their share in the collection is about 1.6%.
Neddyl block = inhibitors of human cullin neddylation. AID 651699. TR-FRET cullin neddylation, biochemical. calls only at 25 µM. actives 0.58% (n = 360,000); in the data active means inhibition above about 36%
proCasp3 act = activates human procaspase-3. activation, % at 8.5 µM. P42574. actives 0.11% (n = 330,000). recombinant procaspase-3 D3A, Ac-DEVD-pNA absorbance 405 nm;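 active means activation above the mean of all tested compounds plus 3 SD, cut at about 21% in these data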;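 further: 0% = DMSO alone and 100% = DMSO wells spiked with extra 5 µM PC-3 D3A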
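Test system: Procaspase-3 D3A mutant, all three cleavage aspartates alanine | Dosing: Single dose, 8.5 µM nominal compound, 0.8% DMSO | Schedule: 1 h preincubation, 2 h reaction | Technique: 405 nm absorbance of p-nitroaniline, reads at 0 and 120 min | Repeats: One well per compound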
KLK7 zymogen act = activates the human kallikrein-7 zymogen; actives 0.9% (n = 370,000); AID 652039; P49862; purified proKLK7, EDANS-DABCYL substrate fluorescence; 100% is mature enzyme control, 0% vehicle; activation, % at 7 µM;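 active means activation above the mean of all tested compounds plus 3 SD, computed per campaign excluding outliers beyond control limits, cut at about 13% in these data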
proCasp7 act = counter-screen: procaspase-7 (human) activation; P55210; activation, % at 8.5 µM; AID 463210; recombinant procaspase-7, Ac-DEVD-pNA absorbance 405 nm; D23A/D198A/D206A triple mutant, cannot self-cleave; scale: DMSO 0, 5 µM enzyme 100; actives 0.093% (n = 330,000);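 active means percent activation above the screen-wide mean plus 3 SD, cut at about 25% in these data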
Target sequence (P55210 whole entry D23A/D198A/D206A): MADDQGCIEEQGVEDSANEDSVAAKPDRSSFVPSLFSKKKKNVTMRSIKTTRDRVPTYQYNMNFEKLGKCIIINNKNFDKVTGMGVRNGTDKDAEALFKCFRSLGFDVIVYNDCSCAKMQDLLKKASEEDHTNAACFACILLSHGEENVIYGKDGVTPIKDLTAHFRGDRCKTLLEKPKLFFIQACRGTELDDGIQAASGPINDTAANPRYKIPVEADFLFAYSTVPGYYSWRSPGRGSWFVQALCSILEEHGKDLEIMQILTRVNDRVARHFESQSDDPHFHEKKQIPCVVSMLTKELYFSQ
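Assay system – Uncleavable procaspase-7 mutant enzyme · Quantity – 2 µM procaspase-7 mutant as dispensed · Times – 1 h preincubation, 2 h reaction · Dosing – single nominal 8.5 µM compound dose, 0.8% DMSO final · Buffer or medium – Zinc-free 50 mM HEPES buffer, pH 7.4, with NaCl and Triton X-100 · Detection – Epi-absorbance of released pNA at 405 nm, two timepoints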
proKLK7 act conf = proKLK7 activation, confirmation. actives 68% (n = 3,200). purified proKLK7, EDANS-DABCYL substrate fluorescence; scaled: vehicle 0, mature enzyme 100. AID 686949. activation, % at 7 µM. shares compounds with KLK7 zymogen act;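 active means activation, as change over the incubation, above the mean of all tested compounds plus 3 SD, cut at about 13% in these data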
EDANS-DABCYL int = optically interferes with EDANS-DABCYL signal, flagging KLK7 hits; shares compounds with KLK7 zymogen act; EDANS-DABCYL substrate fluorescence interference, no enzyme, 4 h; solvent 0%, active enzyme control 100%; activation, % at 7 µM; actives 80% (n = 3,200); AID 686952;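 active means activation above the all-compound mean plus 3 SD, ignoring values outside control-based bounds, cut at about 4.8% in these data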;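 further: value is the 4 h activation minus the activation read at time zero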
EDANS interf = counter-screen for kallikrein-7 activators: EDANS-DABCYL interference, dose response | shares compounds with KLK7 zymogen act | EDANS-DABCYL peptide fluorescence interference, no enzyme | EC50, µM | actives 20% (n = 250) | AID 720493;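 active means compounds that raise the fluorescence signal in this interference counterscreen, with EC50 at or below 10 µM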;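 further: intact quenched peptide substrate alone read at 355 nm excitation and 520 nm emission; signal is fluorescence gain from T0 to T4 after four hours at room temperature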
Active calls of the source: *; i = inactive; / = no result shown; + = active, no number.

SMILES	Neddyl block	proCasp3 act	KLK7 zymogen act	proCasp7 act	proKLK7 act conf	EDANS-DABCYL int	others
CCN1Cc2nnn(Cc3ccccc3)c2-c2cc(N3CCCC3)ccc2S1(=O)=O	/	/	-1	/	/	/
COc1cc(C2C3=C(Nc4ncnn42)c2ccccc2CC3)cc(OC)c1OC (stereo not given)	i	-7	-1	-9	/	/
CCOC(=O)Cn1cc(CN2CCS(=O)(=O)N(Cc3ccccc3)C(C(=O)OC)C2)nn1 (stereo not given)	/	/	0	/	/	/
O=c1nc(Oc2ccccc2)nc2ncccn12	i	/	-1	/	/	/
Cc1nn(-c2ccccc2)c2c1cc1c(=O)n(C)c(=O)nc-1n2-c1ccccc1F	/	4	13*	1	18*	9.1*	EDANS interf=>70
CSc1ccc(/C=C/C(=O)OCC(=O)NC2CCCC2)cc1	/	/	19*	/	-2	4
CCOC(=O)C1=C(C)NC2=C(C(=O)CC(C)(C)C2)C1c1ccc(N(C)C)cc1 (stereo not given)	i	-8	2	-18	/	/
Cc1sc(-c2ccncc2)nc1OC(=O)c1ccccc1	i	5	19*	6	34*	29*
COc1ccc(-c2csc(-c3ccc(C(=O)O)cc3)n2)cc1	/	2	22*	0	35*	53*
Cc1ccc(S(=O)(=O)Nc2c(NC3CCCCC3)c3ccccc3oc2=O)cc1C	+	0	0	-14	/	/
CCCCC1C2C(=O)N(c3ccc(C)cc3)C(=O)C2ON1c1ccccc1 (stereo not given)	i	-4	15*	-4	36*	34*
O=C1CC2c3cc(Br)ccc3CCN2C(=O)CN1Cc1ccccc1 (stereo not given)	/	/	1	/	/	/
CN1C(=O)c2cccc3c(S(=O)(=O)N4CCCC4C(=O)O)ccc1c23 (stereo not given)	/	-5	17*	1	42*	46*
CCOC(=O)N1CCN(C(=O)COc2ccc3c(c2)C(=O)CC(C)(C)O3)CC1	/	0	31*	1	26*	10*	EDANS interf=>70
COC(=O)[C@]12C[C@H](CC(=O)NCc3cccc4ccccc34)C(=O)N(CCC3=CCCCC3)C1=C[C@H](C1CCCC1)O[C@@H]2C	/	/	0	/	/	/
Cc1cc(-c2nnc(SCC(=O)Nc3cccc(F)c3)n2N)n[nH]1	i	14	0	11	/	/
C=CCN1[C@@H](C)COc2cccc(N3CCSCC3)c2S1(=O)=O	/	/	-1	/	/	/
COc1ccc(-c2cc(C(F)F)n3ncc(C(=O)n4ccnc4C)c3n2)cc1	/	-3	13*	7	169*	167*
O=C1NN(c2ccc(Br)cc2)C(=O)/C1=C\c1ccc(O)cc1O	i	-8	157*	-13	181*	196*
CCOP1(=O)OCC2OC(n3cnc4c(N)ncnc43)C(O)C2O1 (stereo not given)	i	-7	0	-1	/	/
Cc1coc2c1c(C)cc1oc(=O)c(CC(=O)NCCCCCC(=O)O)c(C)c12	/	-3	18*	2	34*	28*	EDANS interf=>70
CCc1c(C)c(C#N)c2nc3ccccc3n2c1NCCCN(C)C	i	/	4	/	/	/
COC(=O)CC1=C(C(=O)OC)[C@@H](c2ccccc2[N+](=O)[O-])C(C#N)=C(N)O1	i	-22	38*	-3	90*	71*	EDANS interf=8.7*
CCCCNC(=O)NC1CCN(CC(=O)Nc2ccc3c(c2)OCCO3)CC1	/	/	0	/	/	/
Cc1cccn2c(=O)c3cc(C(=O)N(C)C)n(C)c3nc12	/	-1	26*	-2	27*	29*
COC(=O)c1cc(N=CC2=C(O)CC(C)(C)CC2=O)cc(C(=O)OC)c1	i	-1	25*	-11	47*	45*
CCOC(=O)COc1ccc2c(c1)C(=O)CC1(CCN(C(C)=O)CC1)O2	/	1	22*	16	26*	43*
CCOC(=O)CC1(C)NC(=O)c2c(C)sc(C(=O)OCC)c2N1 (stereo not given)	/	9	13*	9	-16	-22
CC(C)CN(C(=O)COC(=O)c1cccc2ccccc12)c1c(N)n(Cc2ccccc2)c(=O)[nH]c1=O	i	-8	0	0	/	/
